LYPLA1 inh: LYPLA1 inhibitors, primary screen, counter-screen for PME1 inhibitor project, biochemical, fluorescence polarization, FP-Rh probe ABPP. Acyl-protein thioesterase 1 (Homo sapiens), O75608. 320,000 compounds, 0.16% hits. inhibition, % at 5.9 µM. AID 2174, 2009. recombinant LYPLA1;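 active = inhibition above the mean of all tested compounds plus 3 SD, set per campaign, cut at about 14% in these data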;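 also: inhibitors block serine hydrolase probe labeling of LYPLA1 so polarization falls; 0% = enzyme with DMSO and 100% = wells lacking LYPLA1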
procasp3 activ: activators of human procaspase-3 D3A mutant, primary screen, biochemical, absorbance, PC-3 D3A mutant, single concentration; Caspase-3 (Homo sapiens), P42574; recombinant procaspase-3 D3A, Ac-DEVD-pNA absorbance 405 nm; activation, % at 8.5 µM; 330,000 compounds, 0.11% hits;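 active = activation above the mean of all tested compounds plus 3 SD, cut at about 21% in these data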;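 also: 0% = DMSO alone and 100% = DMSO wells spiked with extra 5 µM PC-3 D3A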
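material = Procaspase-3 D3A mutant | probe or stimulus = Ac-DEVD-pNA | compound = single dose, 8.5 µM nominal compound, 0.8% DMSO | timing = 1 h preincubation, 2 h reaction | measured by = 405 nm absorbance of p-nitroaniline, reads at 0 and 120 min | benchmarks = DMSO-only low control, 5 µM PC-3 D3A high control | repeats = singlicate, each compound tested once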
procasp7 counter: procaspase-7 activators, primary screen, counter-screen for procaspase-3 activator project, biochemical, absorbance, HTS, human. Caspase-7 (Homo sapiens), P55210. recombinant procaspase-7, Ac-DEVD-pNA absorbance 405 nm; D23A/D198A/D206A triple mutant, cannot self-cleave; scale: DMSO 0, 5 µM enzyme 100. activation, % at 8.5 µM. 330,000 compounds, 0.093% hits;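 active = percent activation above the screen-wide mean plus 3 SD, cut at about 25% in these data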
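System: Procaspase-7 triple mutant (PC-7 D3A); measure: % activation from two-timepoint absorbance difference, scaled to controls; times: 1 h compound preincubation, 2 h substrate cleavage, 25 °C; also added: Ac-DEVD-pNA substrate, 400 µM as added; measured by: Epi-absorbance of released pNA at 405 nm, two timepoints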
LYPLA2 counter: LYPLA2 inhibitors, primary screen, counter-screen for PME1 inhibitor project, biochemical, fluorescence polarization, FP-Rh probe ABPP. Acyl-protein thioesterase 2 (Homo sapiens), O95372. recombinant LYPLA2. inhibition, % at 5.9 µM. 320,000 compounds, 0.38% hits. AID 2177, 2009;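 active = inhibition above the screen-wide mean plus 3 SD, limit set per campaign, cut at about 26% in these data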;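 also: 0% = LYPLA2 with DMSO and 100% = wells lacking LYPLA2 enzyme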
PREPL inh: PREPL enzyme inhibitors, primary screen, biochemical, fluorescence polarization. recombinant PREPL, fluorescence polarization activity-based probe. inhibition, % at 5.96 µM. AID 2751, 2010. Prolyl endopeptidase-like (Homo sapiens), Q4J6C6. 320,000 compounds, 0.68% hits;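 also: 0% = enzyme with DMSO and 100% = wells lacking enzyme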
Target sequence (Q4J6C6 whole entry, looked up): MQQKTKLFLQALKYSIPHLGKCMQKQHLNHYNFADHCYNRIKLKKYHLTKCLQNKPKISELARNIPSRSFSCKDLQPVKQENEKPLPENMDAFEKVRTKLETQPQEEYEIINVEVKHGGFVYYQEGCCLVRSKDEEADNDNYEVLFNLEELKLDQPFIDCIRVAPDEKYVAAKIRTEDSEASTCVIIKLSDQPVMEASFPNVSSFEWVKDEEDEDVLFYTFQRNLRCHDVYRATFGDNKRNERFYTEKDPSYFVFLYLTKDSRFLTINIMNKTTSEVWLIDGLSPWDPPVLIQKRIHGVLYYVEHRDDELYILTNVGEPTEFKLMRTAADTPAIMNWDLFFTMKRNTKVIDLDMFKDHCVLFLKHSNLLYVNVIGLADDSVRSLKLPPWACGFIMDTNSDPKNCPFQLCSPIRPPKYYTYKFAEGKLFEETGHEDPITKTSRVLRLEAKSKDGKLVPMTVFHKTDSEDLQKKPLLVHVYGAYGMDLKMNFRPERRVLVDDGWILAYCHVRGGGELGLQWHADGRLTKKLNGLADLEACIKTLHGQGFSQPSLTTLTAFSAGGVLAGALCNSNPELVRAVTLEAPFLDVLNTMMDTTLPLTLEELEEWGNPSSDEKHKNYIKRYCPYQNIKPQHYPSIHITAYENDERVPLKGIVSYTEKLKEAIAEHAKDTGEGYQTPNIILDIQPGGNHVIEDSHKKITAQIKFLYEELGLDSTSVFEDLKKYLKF
PREPL inh cf: human PREPL enzyme inhibitors, confirmation, biochemical, fluorescence polarization; shares compounds with PREPL inh; recombinant PREPL, fluorescence polarization activity probe; inhibition, % at 5.96 µM; 2,000 compounds, 67% hits;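 also: 0% = protein with DMSO and 100% = wells lacking protein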
* hit, by the source's call; / = no result given; ! = not confirmed by another sample. Compounds with a hit are over-represented: about 1.1% of the library has one in this group of screens. Rule as the data show it, unless noted: active = inhibition above about 43%; inactive = the rest.

SMILES | LYPLA1 inh | procasp3 activ | procasp7 counter | LYPLA2 counter | PREPL inh | PREPL inh cf
CCN(CC)c1ccc(-c2nn3c(-c4n[nH]c5c4CCC5)nnc3s2)cc1 | -0.6 | 3.3 | -17.5 | 3.1 | 78.8* | 68.1*
O=C(CCCC(=O)N1CCN(c2ccccc2F)CC1)c1ccccc1 | -0.7 | 9.8 | 3.8 | 1.4 | -19.4 | /
Cc1ccc2nc3c(cc(C(=O)NCCc4ccccc4)c(=N)n3CCCN3CCOCC3)c(=O)n2c1 | 0.9 | -10.7 | -14.0 | 5.3 | 52.5* | 56.4*
CC(=O)N1CCN(c2ccc(NCc3ccc4c(c3)OCO4)cc2)CC1 | 0.0 | -4.3 | -8.7 | 5.6 | 71.8* | 12.0
Cn1c(NN)nc2ccccc2c1=O | 1.0 | -3.8 | 1.6 | 6.9 | 44.7* | 25.6
CCCCCN(C(=O)CCCSc1nncs1)c1c(N)n(CCCC)c(=O)[nH]c1=O | -0.2 | -2.8 | 5.1 | 6.9 | 1.6 | /
O=C(c1ccco1)N1CCN(c2ccc(F)cc2)CC1 | 4.4 | 7.3 | -1.9 | 6.4 | 6.0 | /
COCCNC(=O)c1onc(CS(=O)(=O)c2cc(C)cc(C)c2)c1C(=O)NCCOC | 0.1 | 1.4 | 11.3 | 4.0 | 7.5 | /
CN(C)c1ccc(-c2nn3c(-c4cccnc4)nnc3s2)cc1 | -5.7 | -5.5 | -3.0 | -0.1 | 30.7 | /
COc1cccc(CNC(=O)c2cc(COc3c(F)cccc3F)on2)c1 | 1.0 | 7.3 | 4.6 | 0.1 | 50.2* | -1.7
COc1cccc(CNC(=O)C2CCN(S(=O)(=O)c3ccc(Br)s3)CC2)c1 | -2.6 | 8.5 | -1.7 | 1.4 | 9.4 | /
O=C(CC12CC3CC(CC(C3)C1)C2)NCc1ccc(F)cc1 | 3.6 | 7.9 | -8.3 | -0.3 | 10.7 | /
COc1ccc(C(=O)NC(=S)Nc2ccc3oc(=O)ccc3c2)cc1[N+](=O)[O-] | 1.7 | 2.4 | 1.1 | 15.9 | 47.5* | 3.4
COc1ccc(NC(=S)N(C(C)C)C2CCN(C(C)C)CC2)cc1Cl | -0.8 | -5.7 | -13.2 | -2.5 | 15.6 | /
Cc1ccc2c(c1)c1c3n2CCCNC3CCC1 (stereo not drawn) | 2.4 | 4.6 | 3.8 | -2.1 | 44.6* | 43.5*
Cc1cc(Cl)ccc1OCC(=O)OCC(=O)N1CCC(C(N)=O)CC1 | -4.2 | 0.8 | 12.2 | -4.3 | 4.9 | /
CN(C)CCCN1c2ccccc2Sc2ccc(Cl)cc21 | 1.6 | -4.3 | -15.5 | 6.2 | 45.4*! | 45.1*
CC(C)(C)c1ccc(S(=O)(=O)N2CCC(CO)(CC3CCCCO3)CC2)cc1 (stereo not drawn) | 0.7 | 0.8 | -10.7 | -1.0 | 1.9 | /
COc1cc(/C=N/Nc2nc3c(c(=O)n(C)c(=O)n3C)n2Cc2ccccc2)ccc1OC(=O)c1ccco1 | -9.6 | -4.7 | -2.5 | 4.9 | 80.2* | 88.6*
COc1ccc(C(=O)c2coc3ccc(O)c(CN4CCOCC4)c23)cc1 | 1.6 | 5.2 | 1.3 | 1.8 | 53.1* | 57.0*
O=C(Nc1ccccc1C(=O)NCCCn1ccnc1)c1ccccc1 | -0.9 | -3.0 | 8.8 | 0.7 | -3.7 | /
OCCN1CCN(CCCN2c3ccccc3Sc3ccc(Cl)cc32)CC1 | 2.1 | 6.8 | 9.9 | -2.8 | 47.8* | 41.0
COc1ccc(NS(=O)(=O)c2cc(NC(=O)/C=C/c3ccccc3OC)ccc2N2CCCCC2)cc1 | -4.5 | 3.4 | -2.2 | -12.7 | 0.3 | /
CCOc1ccc(C(=O)C[n+]2ccc(C(=O)NCCO)cc2)cc1 | 1.9 | -1.3 | -8.4 | 3.3 | 11.7 | /
c1ccc(-c2cc3c(ccc4nonc43)nn2)cc1 | 0.2 | 2.6 | -3.6 | 0.5 | 12.5 | /
SMILES | LYPLA1 inh | procasp3 activ | procasp7 counter | LYPLA2 counter | PREPL inh | PREPL inh cf
O=C(C1=C[C@@H](c2ccc3c(c2)OCO3)C[C@@H](OCCCCO)O1)N1CCN(Cc2ccc3c(c2)OCO3)CC1 | 0.8 | 7.3 | 1.1 | 8.2 | 49.7* | 48.9*
O=[N+]([O-])c1cccc(/C=C/c2nc[nH]c2[N+](=O)[O-])c1 | 9.8 | 4.6 | -5.6 | 11.5 | 45.1* | 40.5
CC(=O)c1cccc(NC(=O)C2CCN(C(=O)c3ccc([N+](=O)[O-])cc3)CC2)c1 | 0.2 | 0.2 | 5.0 | 17.9 | -1.9 | /
COc1cccc(N2[C@@H](CC(=O)O)c3ccc(/C=C/C(=O)O)cc3S2(=O)=O)c1 | 1.2 | -8.5 | -8.4 | 3.5 | 2.5 | /
COc1ccccc1-[n+]1c(C)cc(/C=C2\Sc3ccccc3N2C)cc1C | -0.5 | -17.4 | -36.8 | 4.7 | 64.5* | 70.6*
CN(C)CCc1cc2c(c3c1ccc1ccccc13)OCO2 | 0.8 | 15.6 | 13.2 | 3.1 | 67.8* | 59.1*
O=C(Nc1cccnc1)C1CC(=O)N(c2ccc(F)cc2)C1 (stereo not drawn) | -0.3 | -0.1 | 2.7 | 0.4 | 1.7 | /
CC1=Nc2nc(N3CCCCC3)c(C#N)c3c4c(nc(c23)N1)N(c1ccc(C(C)C)cc1)C(=O)C4 | -8.2 | 5.1 | 8.4 | -1.1 | 98.7* | 71.6*
O=C(NCCCn1ccnc1)C1CCN(S(=O)(=O)c2cc([N+](=O)[O-])ccc2Cl)CC1 | / | 3.7 | 1.3 | / | 47.5* | 40.9
CN1c2ccccc2Oc2nnc(N3CCN(Cc4ccccc4)CC3)cc21 | -1.6 | 4.5 | 7.3 | 0.9 | 45.9* | 36.8
CN1CCN(CCCNCc2cn(CCC#N)c3ccccc23)CC1 | 2.9 | -2.5 | 8.1 | 1.4 | 49.1* | 31.1
Nc1c(C(=O)NC2CCCC2)c2nc3ccccc3nc2n1/N=C/c1ccco1 | 2.5 | 3.1 | -3.1 | -1.3 | 3.4 | /
O=C(C1=C[C@@H](c2ccc(Br)cc2)C[C@@H](OCCCCO)O1)N1CCN(Cc2ccccc2)CC1 | -4.4 | -6.9 | -0.4 | 7.0 | 62.7* | 57.2*
O=C(COc1ccc(F)c(Cl)c1)Nc1ccc(N2CCOCC2)cc1 | / | 5.0 | -1.3 | / | 56.1* | 54.8*
Cc1c(C(=O)N2CCN(Cc3ccc4c(c3)OCO4)CC2)sc2ncnc(N3CCN(c4ccccc4)CC3)c12 | 0.3 | 3.8 | 1.9 | 5.5 | 45.3* | 48.1*
Cc1cc(C)n(C(=O)c2ccc(NC(=O)CC(C)C)cc2)n1 | 3.1 | 3.8 | 6.2 | 1.4 | 14.7 | /
O=C1COc2ccc(-c3csc(=Nc4ccc(OC(F)F)cc4)n3CC3CCCO3)cc2N1 (stereo not drawn) | -6.0 | -10.9 | 4.8 | 3.5 | 46.1* | 48.6*

Assay outcomes as filed in PubChem BioAssay.
